Measurements as given in ChEMBL document CHEMBL1806456, “Chemistry of ecteinascidins. Part 3: preparation of 2'-N-acyl derivatives of ecteinascidin 770 and evaluation of cytotoxicity” (Bioorg Med Chem, 2011).

How the values were obtained:
Type in all cases: functional, cell-based
HCT-116 = assay: Cytotoxicity against human HCT116 cells after 4 days by MTT assay; settings: HCT-116, 96 h
In short: (§1)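 Cells seeded as single-cell suspension, 2 × 10³ cells/well, onto serially diluted compounds in microplates; cultured 4 d. Viable cells counted with a cell counting kit. IC50 taken as concentration giving 50% growth inhibition relative to untreated control.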

QG-56 = assay: Cytotoxicity against human QG56 cells after 4 days by MTT assay; settings: QG-56, 96 h; in short: as §1
DU-145 = assay: Cytotoxicity against human DU145 cells after 4 days by MTT assay; settings: DU-145, 96 h; in short: as §1

COc1cc2c(cc1O)CCN[C@]21CS[C@@H]2c3c(OC(C)=O)c(C)c4c(c3[C@H](COC1=O)N1[C@@H]2[C@H]2c3c(cc(C)c(OC)c3O)C[C@@H]([C@@H]1C#N)N2C)OCO4 [ECTEINASCIDIN 770]
IC50 (HCT-116): 0.6 nM | IC50 (QG-56): 2.4 nM | IC50 (DU-145): 0.81 nM

C=CCOc1cc2c(cc1OC)[C@@]1(CS[C@@H]3c4c(OC(C)=O)c(C)c5c(c4[C@@H](COC1=O)N1[C@@H]3[C@H]3c4c(cc(C)c(OC)c4OCC=C)C[C@@H]([C@@H]1C#N)N3C)OCO5)N(C(=O)c1cccc3ncccc13)CC2
IC50 (HCT-116): 320 nM | IC50 (QG-56): 640 nM | IC50 (DU-145): 550 nM

COc1cc2c(cc1O)CCN(C(=O)c1cccc([N+](=O)[O-])c1)[C@]21CS[C@@H]2c3c(OC(C)=O)c(C)c4c(c3[C@@H](COC1=O)N1[C@@H]2[C@H]2c3c(cc(C)c(OC)c3O)C[C@@H]([C@@H]1C#N)N2C)OCO4
IC50 (HCT-116): 0.14 nM | IC50 (QG-56): 0.43 nM | IC50 (DU-145): 0.73 nM

C=CCOc1cc2c(cc1OC)[C@@]1(CS[C@@H]3c4c(OC(C)=O)c(C)c5c(c4[C@@H](COC1=O)N1[C@@H]3[C@H]3c4c(cc(C)c(OC)c4OCC=C)C[C@@H]([C@@H]1C#N)N3C)OCO5)N(CC=C)CC2
IC50 (HCT-116): 620 nM | IC50 (QG-56): > 1000 nM | IC50 (DU-145): > 1000 nM

COc1cc2c(cc1O)CCN(C(=O)c1cccnc1)[C@]21CS[C@@H]2c3c(OC(C)=O)c(C)c4c(c3[C@@H](COC1=O)N1[C@@H]2[C@H]2c3c(cc(C)c(OC)c3O)C[C@@H]([C@@H]1C#N)N2C)OCO4
IC50 (HCT-116): 0.13 nM | IC50 (QG-56): 0.4 nM | IC50 (DU-145): 0.72 nM

C=CCOc1cc2c(cc1OC)[C@@]1(CS[C@@H]3c4c(OC(C)=O)c(C)c5c(c4[C@@H](COC1=O)N1[C@@H]3[C@H]3c4c(cc(C)c(OC)c4OCC=C)C[C@@H]([C@@H]1C#N)N3C)OCO5)N(C(=O)c1ccc(Br)cc1)CC2
IC50 (HCT-116): 480 nM | IC50 (QG-56): > 1000 nM | IC50 (DU-145): 730 nM

C=CCOc1cc2c(cc1OC)[C@@]1(CS[C@@H]3c4c(OC(C)=O)c(C)c5c(c4[C@@H](COC1=O)N1[C@@H]3[C@H]3c4c(cc(C)c(OC)c4OCC=C)C[C@@H]([C@@H]1C#N)N3C)OCO5)N(C(=O)c1ccccc1)CC2
IC50 (HCT-116): 190 nM | IC50 (QG-56): 690 nM | IC50 (DU-145): 540 nM

C=CCOc1cc2c(cc1OC)[C@@]1(CS[C@@H]3c4c(OC(C)=O)c(C)c5c(c4[C@@H](COC1=O)N1[C@@H]3[C@H]3c4c(cc(C)c(OC)c4OCC=C)C[C@@H]([C@@H]1C#N)N3C)OCO5)N(C(=O)c1ccnc3ccccc13)CC2
IC50 (HCT-116): 310 nM | IC50 (QG-56): 420 nM | IC50 (DU-145): 420 nM

COc1cc2c(cc1O)CCN(C(=O)/C=C/c1ccc([N+](=O)[O-])cc1)[C@]21CS[C@@H]2c3c(OC(C)=O)c(C)c4c(c3[C@@H](COC1=O)N1[C@@H]2[C@H]2c3c(cc(C)c(OC)c3O)C[C@@H]([C@@H]1C#N)N2C)OCO4
IC50 (HCT-116): 0.6 nM | IC50 (QG-56): 2.4 nM | IC50 (DU-145): 0.81 nM

C=CCOc1c(OC)c(C)cc2c1[C@@H]1[C@@H]3[C@@H]4SC[C@]5(C(=O)OC[C@H](c6c7c(c(C)c(OC(C)=O)c64)OCO7)N3[C@@H](C#N)[C@H](C2)N1C)c1cc(OC)c(O)cc1CCN5C(=O)/C=C/c1ccc([N+](=O)[O-])cc1
IC50 (HCT-116): 2.7 nM | IC50 (QG-56): 9.8 nM | IC50 (DU-145): 5 nM

COc1cc2c(cc1O)CCN(C(=O)c1ccc3ncccc3c1)[C@]21CS[C@@H]2c3c(OC(C)=O)c(C)c4c(c3[C@@H](COC1=O)N1[C@@H]2[C@H]2c3c(cc(C)c(OC)c3O)C[C@@H]([C@@H]1C#N)N2C)OCO4
IC50 (HCT-116): 0.045 nM | IC50 (QG-56): 0.16 nM | IC50 (DU-145): 0.043 nM

C=CCOc1cc2c(cc1OC)[C@@]1(CS[C@@H]3c4c(OC(C)=O)c(C)c5c(c4[C@@H](COC1=O)N1[C@@H]3[C@H]3c4c(cc(C)c(OC)c4OCC=C)C[C@@H]([C@@H]1C#N)N3C)OCO5)N(C(=O)c1ccncc1)CC2
IC50 (HCT-116): 280 nM | IC50 (QG-56): 790 nM | IC50 (DU-145): 590 nM

COc1cc2c(cc1O)CCN(C(=O)c1ccccc1)[C@]21CS[C@@H]2c3c(OC(C)=O)c(C)c4c(c3[C@@H](COC1=O)N1[C@@H]2[C@H]2c3c(cc(C)c(OC)c3O)C[C@@H]([C@@H]1C#N)N2C)OCO4
IC50 (HCT-116): 0.37 nM | IC50 (QG-56): 1 nM | IC50 (DU-145): 1.1 nM

COc1cc2c(cc1O)CCN(C(=O)c1ccnc3ccccc13)[C@]21CS[C@@H]2c3c(OC(C)=O)c(C)c4c(c3[C@@H](COC1=O)N1[C@@H]2[C@H]2c3c(cc(C)c(OC)c3O)C[C@@H]([C@@H]1C#N)N2C)OCO4
IC50 (HCT-116): 0.067 nM | IC50 (QG-56): 0.23 nM | IC50 (DU-145): 0.16 nM

C=CCOc1cc2c(cc1OC)[C@@]1(CS[C@@H]3c4c(OC(C)=O)c(C)c5c(c4[C@@H](COC1=O)N1[C@@H]3[C@H]3c4c(cc(C)c(OC)c4O)C[C@@H]([C@@H]1C#N)N3C)OCO5)NCC2
IC50 (HCT-116): 2.4 nM | IC50 (QG-56): 12 nM | IC50 (DU-145): 7.1 nM

C=CCOc1cc2c(cc1OC)[C@@]1(CS[C@@H]3c4c(OC(C)=O)c(C)c5c(c4[C@@H](COC1=O)N1[C@@H]3[C@H]3c4c(cc(C)c(OC)c4OCC=C)C[C@@H]([C@@H]1C#N)N3C)OCO5)N(C(=O)c1cccnc1)CC2
IC50 (HCT-116): 390 nM | IC50 (QG-56): > 1000 nM | IC50 (DU-145): 680 nM

COc1cc2c(cc1O)CCN(C(=O)c1c[nH]c3ccccc13)[C@]21CS[C@@H]2c3c(OC(C)=O)c(C)c4c(c3[C@@H](COC1=O)N1[C@@H]2[C@H]2c3c(cc(C)c(OC)c3O)C[C@@H]([C@@H]1C#N)N2C)OCO4
IC50 (HCT-116): 0.16 nM | IC50 (QG-56): 0.46 nM | IC50 (DU-145): 0.45 nM

COc1cc2c(cc1O)CCN(C(=O)c1ccncc1)[C@]21CS[C@@H]2c3c(OC(C)=O)c(C)c4c(c3[C@@H](COC1=O)N1[C@@H]2[C@H]2c3c(cc(C)c(OC)c3O)C[C@@H]([C@@H]1C#N)N2C)OCO4
IC50 (HCT-116): 0.045 nM | IC50 (QG-56): 0.2 nM | IC50 (DU-145): 0.3 nM

C=CCN1CCc2cc(O)c(OC)cc2[C@@]12CS[C@@H]1c3c(OC(C)=O)c(C)c4c(c3[C@@H](COC2=O)N2[C@@H]1[C@H]1c3c(cc(C)c(OC)c3O)C[C@@H]([C@@H]2C#N)N1C)OCO4
IC50 (HCT-116): 0.5 nM | IC50 (QG-56): 1.8 nM | IC50 (DU-145): 1.2 nM

C=CCOc1cc2c(cc1OC)[C@@]1(CS[C@@H]3c4c(OC(C)=O)c(C)c5c(c4[C@@H](COC1=O)N1[C@@H]3[C@H]3c4c(cc(C)c(OC)c4OCC=C)C[C@@H]([C@@H]1C#N)N3C)OCO5)N(C(=O)/C=C/c1ccccc1)CC2
IC50 (HCT-116): 630 nM | IC50 (QG-56): > 1000 nM | IC50 (DU-145): > 1000 nM

C=CCOc1cc2c(cc1OC)[C@@]1(CS[C@@H]3c4c(OC(C)=O)c(C)c5c(c4[C@@H](COC1=O)N1[C@@H]3[C@H]3c4c(cc(C)c(OC)c4OCC=C)C[C@@H]([C@@H]1C#N)N3C)OCO5)N(C(=O)c1ccccc1Br)CC2
IC50 (HCT-116): > 1000 nM | IC50 (QG-56): > 1000 nM | IC50 (DU-145): > 1000 nM

C=CCOc1cc2c(cc1OC)[C@@]1(CS[C@@H]3c4c(OC(C)=O)c(C)c5c(c4[C@@H](COC1=O)N1[C@@H]3[C@H]3c4c(cc(C)c(OC)c4OCC=C)C[C@@H]([C@@H]1C#N)N3C)OCO5)N(C(=O)c1ccc([N+](=O)[O-])cc1)CC2
IC50 (HCT-116): 260 nM | IC50 (QG-56): 790 nM | IC50 (DU-145): 590 nM

C=CCOc1cc2c(cc1OC)[C@@]1(CS[C@@H]3c4c(OC(C)=O)c(C)c5c(c4[C@@H](COC1=O)N1[C@@H]3[C@H]3c4c(cc(C)c(OC)c4OCC=C)C[C@@H]([C@@H]1C#N)N3C)OCO5)N(C(=O)/C=C/c1ccc([N+](=O)[O-])cc1)CC2
IC50 (HCT-116): 520 nM | IC50 (QG-56): 8500 nM | IC50 (DU-145): 7500 nM

C=CCOc1cc2c(cc1OC)[C@@]1(CS[C@@H]3c4c(OC(C)=O)c(C)c5c(c4[C@@H](COC1=O)N1[C@@H]3[C@H]3c4c(cc(C)c(OC)c4OCC=C)C[C@@H]([C@@H]1C#N)N3C)OCO5)NCC2
IC50 (HCT-116): 54 nM | IC50 (QG-56): 160 nM | IC50 (DU-145): 100 nM

COc1cc2c(cc1O)CCN(C(=O)/C=C/c1ccccc1)[C@]21CS[C@@H]2c3c(OC(C)=O)c(C)c4c(c3[C@@H](COC1=O)N1[C@@H]2[C@H]2c3c(cc(C)c(OC)c3O)C[C@@H]([C@@H]1C#N)N2C)OCO4
IC50 (HCT-116): 0.053 nM | IC50 (QG-56): 0.33 nM | IC50 (DU-145): 0.24 nM

COc1cc2c(cc1O)CCN(C(=O)c1cccc3ncccc13)[C@]21CS[C@@H]2c3c(OC(C)=O)c(C)c4c(c3[C@@H](COC1=O)N1[C@@H]2[C@H]2c3c(cc(C)c(OC)c3O)C[C@@H]([C@@H]1C#N)N2C)OCO4
IC50 (HCT-116): 0.086 nM | IC50 (QG-56): 0.36 nM | IC50 (DU-145): 0.92 nM

C=CCOc1cc2c(cc1OC)[C@@]1(CS[C@@H]3c4c(OC(C)=O)c(C)c5c(c4[C@@H](COC1=O)N1[C@@H]3[C@H]3c4c(cc(C)c(OC)c4OCC=C)C[C@@H]([C@@H]1C#N)N3C)OCO5)N(C(=O)c1ccc3ncccc3c1)CC2
IC50 (HCT-116): 150 nM | IC50 (QG-56): 260 nM | IC50 (DU-145): 180 nM

COc1cc2c(cc1O)CCN(C(=O)c1ccc([N+](=O)[O-])cc1)[C@]21CS[C@@H]2c3c(OC(C)=O)c(C)c4c(c3[C@@H](COC1=O)N1[C@@H]2[C@H]2c3c(cc(C)c(OC)c3O)C[C@@H]([C@@H]1C#N)N2C)OCO4
IC50 (HCT-116): 0.38 nM | IC50 (QG-56): 1.1 nM | IC50 (DU-145): 1 nM

C=CCOc1cc2c(cc1OC)[C@@]1(CS[C@@H]3c4c(OC(C)=O)c(C)c5c(c4[C@@H](COC1=O)N1[C@@H]3[C@H]3c4c(cc(C)c(OC)c4OCC=C)C[C@@H]([C@@H]1C#N)N3C)OCO5)N(C(=O)c1cccc([N+](=O)[O-])c1)CC2
IC50 (HCT-116): 180 nM | IC50 (QG-56): 520 nM | IC50 (DU-145): 270 nM

C=CCOc1cc2c(cc1OC)[C@@]1(CS[C@@H]3c4c(OC(C)=O)c(C)c5c(c4[C@@H](COC1=O)N1[C@@H]3[C@H]3c4c(cc(C)c(OC)c4OCC=C)C[C@@H]([C@@H]1C#N)N3C)OCO5)N(C(=O)c1c[nH]c3ccccc13)CC2
IC50 (HCT-116): 0.45 nM | IC50 (QG-56): > 1000 nM | IC50 (DU-145): > 1000 nM
